MrgX1 allo act = positive allosteric modulators of MrgX1, primary screen, HEK293 cells, Fluo-4 calcium flux | 310,000 tested, 0.63% active | Mas-related G-protein coupled receptor member X1 (Homo sapiens), Q96LB2 | FDSS; active compounds read high | AID 588675, 2011 | B-score at 10 µM;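 active = plate-corrected calcium response at least 3 library SD above typical, normal starting fluorescence, not activating the receptor alone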;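 also: compound read alongside a low EC10 to EC30 dose of BAM8-22 agonist; peak minus trough fluorescence over baseline measured at the second addition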
Target sequence (Q96LB2 whole entry, looked up): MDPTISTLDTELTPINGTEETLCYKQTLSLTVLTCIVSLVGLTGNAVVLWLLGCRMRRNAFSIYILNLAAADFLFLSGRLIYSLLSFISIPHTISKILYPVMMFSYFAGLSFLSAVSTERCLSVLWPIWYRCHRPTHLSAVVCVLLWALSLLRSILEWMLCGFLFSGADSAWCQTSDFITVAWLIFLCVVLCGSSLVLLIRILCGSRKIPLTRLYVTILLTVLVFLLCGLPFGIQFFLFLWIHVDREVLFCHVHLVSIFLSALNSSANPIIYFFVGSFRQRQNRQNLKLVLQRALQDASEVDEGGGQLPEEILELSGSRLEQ
RGS4 block = RGS4 inhibitors, primary screen, cell-based, HEK293 M3R inducible RGS4, calcium flux; Regulator of G-protein signaling 4 (Homo sapiens), P49798; Fluo-4 calcium flux; active compounds read high; triggered by carbachol at its EC20; B-score at 10 µM; 310,000 tested, 0.45% active;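 active = B-score, a plate-corrected calcium signal, over three deviations above library mean, with baseline fluorescence within five deviations of library mean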;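 also: RGS4 expression induced by doxycycline in cells with stable M3 receptor; B-score is computed from the integrated fluorescence ratio over baseline after carbachol; higher B-score means a larger calcium signal and so more RGS4 inhibition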
Target sequence (P49798 whole entry, looked up): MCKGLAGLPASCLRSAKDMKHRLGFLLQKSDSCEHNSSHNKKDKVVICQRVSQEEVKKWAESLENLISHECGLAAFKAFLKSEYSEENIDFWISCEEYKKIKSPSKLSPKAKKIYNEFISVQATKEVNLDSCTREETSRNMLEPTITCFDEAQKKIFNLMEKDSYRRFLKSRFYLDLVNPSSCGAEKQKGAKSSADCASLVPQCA
MrgX1 antagonist = antagonists of human MrgX1 receptor, primary screen, HEK293 cells, Fluo-4 calcium flux; BAM8-22 antagonism; active compounds read low; AID 588676, 2011; B-score at 10 µM; 310,000 tested, 1.3% active; Mas-related G-protein coupled receptor member X1 (Homo sapiens), Q96LB2;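 active = calcium-response B-score plate-corrected more than 3 library SD below zero, starting fluorescence within 5 deviations, no agonist response on first addition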;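 also: peak minus trough fluorescence over baseline after final BAM8-22 challenge near maximal dose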
RGS4 pot = RGS4 potentiators or activators, primary screen, cell-based, HEK293 M3R inducible RGS4, calcium flux; carbachol calcium flux Fluo4; active compounds read low; B-score at 10 µM; 310,000 tested, 0.92% active; AID 463111, 2010;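 active = B-score of the integrated calcium signal more than 4 SD below the library mean, with starting fluorescence not abnormally high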;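 also: negative B-score means reduced calcium response which marks RGS4 activation or potentiation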
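Also added: carbachol at ECmax as muscarinic agonist stimulus; Assay system: HEK293 cells with stable M3R and inducible RGS4; Timing: overnight RGS4 induction, 30 min dye load 37 °C, 20 min compound RT; Measured by: Fluo4-AM (2 µM) calcium-flux fluorescence, kinetic read.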
MrgX1 agonist = agonists of human MrgX1 receptor, primary screen, HEK293 cells, Fluo-4 calcium flux. Mas-related G-protein coupled receptor member X1 (Homo sapiens), Q96LB2. Fluo-4 calcium fluorescence, agonist mode; active compounds read high. B-score at 10 µM. 310,000 tested, 0.44% active. AID 588627, 2011;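 active = calcium response B-score plate-corrected fluorescence ratio at least 3 library SD, with starting fluorescence B-score inside 5 SD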
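Material: MrgX1-expressing HEK293 cells / Dosing: compound as first of three additions / Incubation: overnight seeding, then 1 h dark dye loading / Signal: Fluo-4 NW calcium fluorescence / Evaluation: B-scored fluorescence response ratio / Benchmarks: positive and negative control wells on each plate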
RGS4 inh valid = enhanced carbachol calcium response, M3R/RGS4 cells, RGS4 inhibitor project, cell-based, validation screen, HEK293 M3R/RGS4, calcium flux; shares compounds with RGS4 block; carbachol calcium Fluo-4 fluorescence; carbachol added at its EC20; 0 = buffer wells, 100 = carbachol control; calcium response, % at 10 µM; 1,700 tested, 65% active; AID 492999, 2010;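 active = duplicate-averaged calcium response above the buffer-only control mean plus 5 SD of those controls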;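 also: integrated fluorescence ratio F max minus min over baseline F0; higher response in RGS4-induced cells means RGS4 inhibition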
M3R Ca ctr = carbachol calcium response in non-induced M3R cells, confirmation, counter-screen for RGS4 inhibitor project, cell-based, HEK293 M3R. shares compounds with RGS4 block. activity (percent), % at 10 µM. AID 493000, 2010. 1,900 tested, 20% active. carbachol calcium Fluo-4; submaximal (EC20) carbachol stimulus; buffer wells 0%, carbachol control wells 100%; call rule not given here;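 also: RGS4 induction absent so cells express M3R without RGS4; higher means more calcium signal and flags a non-specific hit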
RGS4 inh ctr2 = signal in non-induced cells without carbachol, RGS4 inhibitor counter-screen; shares compounds with RGS4 block; HEK293 M3R/RGS4 non-induced, Fluo-4 calcium, no carbachol; normalised: buffer wells 0%, carbachol wells 100%; calcium response (agonist-mode artifact), % at 10 µM; 1,900 tested, 22% active; AID 493001;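 active = duplicate-averaged calcium rise in uninduced cells above buffer wells' mean plus 5 SD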
Hits are given with their value; i = inactive; nt = no result given. Compounds with a hit are over-represented: about 3.5% of the library has one in this group of screens.

SMILES	MrgX1 allo act	RGS4 block	MrgX1 antagonist	RGS4 pot	MrgX1 agonist	RGS4 inh valid	M3R Ca ctr	RGS4 inh ctr2
COc1ccc2[nH]c(=O)c(CN(C3CCCCC3)C(c3nnnn3Cc3ccco3)C(C)C)cc2c1 (stereo not drawn)	i	7.63	-4.55	i	i	7.5%	i	24.0%
CC(=O)C1=C(O)C(=O)N(c2cc(C(C)(C)C)on2)C1c1ccc(Br)cc1 (stereo not drawn)	i	7.8	i	i	i	44%	30%	i
N#Cc1ccc(/C=C/C(=O)c2cccnc2)cc1	i	19	i	i	i	46%	i	i
Cc1ccc(-n2ccc(=O)c(C(=O)Nc3ccc(S(=O)(=O)Nc4onc(C)c4C)cc3)n2)cc1	i	i	i	i	i	nt	i	i
O=S(=O)(c1ccccc1)N1N=C(c2ccc(O)cc2)CC1c1ccco1 (stereo not drawn)	i	i	i	i	i	nt	nt	nt
O=C(NCc1cccnc1)/C(=C/c1ccc(Cl)cc1)NC(=O)c1ccccc1	i	i	i	i	i	i	i	i
CC1(C)CC(=O)C2=C(C1)NC1=C(C(=O)c3ccccc31)C2c1cc([N+](=O)[O-])ccc1O (stereo not drawn)	i	i	i	i	i	nt	nt	nt
Cc1cc(O)c(C(=O)/C=C/c2cccc([N+](=O)[O-])c2)c(=O)o1	i	4.7	i	i	i	30%	i	i
O=C(/C(=N\O)n1cncn1)c1ccc(Cl)cc1Cl	i	i	i	i	i	nt	nt	nt
Cc1cccc(NC(=O)c2ccccn2)c1C	i	i	i	i	i	nt	nt	nt
CC1(C)SC2c3ccccc3C(=O)N2[C@@H]1C(=O)O (stereo partly drawn)	i	i	i	i	i	nt	nt	nt
N#C/C(=C\c1cccc([N+](=O)[O-])c1)c1nnc2n1CCCCC2	i	6.1	i	i	i	16%	i	i
O=C(Cn1cnc([N+](=O)[O-])c1)NCc1ccc(F)cc1	i	i	i	i	i	nt	nt	nt
CC1CCN(Cc2c(O)ccc3c(=O)c(-c4nc5ccccc5s4)c(N)oc23)CC1	i	6.34	i	i	i	12.5%	i	i
Cc1cccn2c(=O)c(C=NCCO)c(Nc3ccc(Cl)cc3)nc12	i	7.5	i	i	i	12%	i	i
CCCSc1ccc(C(=O)Nc2ccc(F)cc2F)cn1	i	i	i	i	i	nt	nt	nt
Cc1ccc(OCC(=O)NCCCNC(=O)c2ccncc2)cc1C	i	i	i	i	i	nt	nt	nt
O=C(/C=C/c1cccc(O)c1)c1cccnc1	i	5.8	i	i	i	8.5%	i	10%
COc1cccc(-c2nc(CS(=O)(=O)CC(=O)N3CCCCC3)c(C)o2)c1	i	i	i	i	i	nt	nt	nt
CC(OC(=O)c1ccc2c(c1)OCCO2)C(=O)NC1CCCCC1C (stereo not drawn)	i	i	i	i	i	nt	nt	nt
O=C1ON=C(c2ccccc2)/C1=C/c1ccc(O)cc1	i	11	i	i	i	24%	i	22%
O=c1[nH]c2ccc(Br)cc2c(-c2ccccc2)c1CN1CCOCC1	i	7.5	i	i	i	19%	48%	i
Oc1ccccc1-c1cc(C(F)(F)C(F)F)[nH]n1	i	i	i	i	i	nt	nt	nt
COc1ccc(-c2csc(Nc3ccc(S(=O)(=O)Nc4cc(C)on4)cc3)n2)cc1	i	15	i	i	i	30%	36%	i
COc1ccc(N(CC(=O)N2CCC(Cc3ccccc3)CC2)S(C)(=O)=O)cc1	i	i	i	i	i	nt	nt	nt
SMILES	MrgX1 allo act	RGS4 block	MrgX1 antagonist	RGS4 pot	MrgX1 agonist	RGS4 inh valid	M3R Ca ctr	RGS4 inh ctr2
CCOc1cc(C2C(C(=O)c3ccccc3)=C(C(=O)OC)Nc3nnnn32)ccc1O (stereo not drawn)	i	i	i	i	i	nt	nt	nt
COC(=O)c1ccc(-n2cncn2)c(F)c1	i	i	i	i	i	nt	nt	nt
Cc1cc(NNC(=O)c2cccc(C(F)(F)F)c2)nc2c1c(C)nn2C	i	i	i	i	i	nt	nt	nt
CC(=O)Nc1nc(-c2ccc3ccccc3c2)cs1	i	5.1	i	i	i	i	i	i
O=C(CC1Nc2cccc3cccc(c23)NC1=O)Nc1ccccc1 (stereo not drawn)	i	i	i	i	i	nt	i	i
Cc1ccc2nc(C)c(CN3CCN(c4ccc([N+](=O)[O-])cc4Cl)CC3)n2c1	i	i	i	i	i	nt	nt	nt
Cc1ccc(C(=O)/C=C/C(=O)O)cc1	i	16	i	i	i	64%	44%	14%
CC(=O)c1ccc(OC(C)C)c(CN2CCCCC2)c1	i	i	i	i	i	nt	nt	nt
O=C1c2cccc3cc([N+](=O)[O-])cc(c23)C(=O)N1c1ccccc1O	i	5.13	i	i	i	14.0%	i	i
CCOC(=O)c1c(-c2ccc(C)o2)csc1NC(=O)CSc1nnnn1-c1ccccc1	i	9.9	i	i	i	i	i	i
Cc1ccc(-c2ccc(/C=N\NC(=O)C3C(=O)NCC3c3ccccc3)o2)cc1Cl (stereo not drawn)	i	i	i	i	i	nt	i	i
Fc1ccc(NC(=S)Nc2cccnc2)c(F)c1F	i	i	i	i	i	nt	nt	nt
Cc1ccc(S(=O)(=O)/N=C2\CN(C)C(=O)N2C)cc1	i	i	i	i	i	nt	nt	nt
CCOc1ccc(C(=O)CC(Sc2ccc(C)cc2)C(=O)O)cc1 (stereo not drawn)	i	i	i	i	i	i	i	i
Cc1ccc(N(Cc2cc3ccc(C)cc3[nH]c2=O)C(=O)c2ccco2)c(C)c1	i	i	i	i	i	i	i	i
Cc1c(C(=O)Oc2cccc3cccnc23)cccc1[N+](=O)[O-]	i	10.2	i	i	i	56.5%	i	i

Bioassay records: PubChem BioAssay, Johns Hopkins Ion Channel Center
